Rows were chosen to be rich in hits. Some 2.3% of all compounds tested hit in one or more screens of this group.
TRPC6 activator = activates the mouse TRPC6 cation channel | Q61143 | HEK293-TRPC6 membrane potential dye fluorescence; active compounds read high | B-score at 10 µM | 310,000 compounds, 0.13% hits | AID 2550;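 active means B-score of the integrated fluorescence ratio above library mean plus 3 SD, and starting fluorescence ratio within library mean plus 5 SD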;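 further: higher score means more depolarization so channel activation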
TRPC4 PAM = allosterically enhances the mouse TRPC4 cation channel; HEK293 TRPC4beta/mu-opioid, DAMGO EC20, Fluo-4 Ca2+ flux; active compounds read high; Q9QUQ5; 310,000 compounds, 0.42% hits; B-score at 10 µM;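 active means B-score of calcium response area above 5 SD of library B-scores, with initial fluorescence ratio within 5 SD of library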;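 further: B-score of integrated fluorescence ratio over time as area under calcium response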
Target sequence (Q9QUQ5 whole entry, looked up): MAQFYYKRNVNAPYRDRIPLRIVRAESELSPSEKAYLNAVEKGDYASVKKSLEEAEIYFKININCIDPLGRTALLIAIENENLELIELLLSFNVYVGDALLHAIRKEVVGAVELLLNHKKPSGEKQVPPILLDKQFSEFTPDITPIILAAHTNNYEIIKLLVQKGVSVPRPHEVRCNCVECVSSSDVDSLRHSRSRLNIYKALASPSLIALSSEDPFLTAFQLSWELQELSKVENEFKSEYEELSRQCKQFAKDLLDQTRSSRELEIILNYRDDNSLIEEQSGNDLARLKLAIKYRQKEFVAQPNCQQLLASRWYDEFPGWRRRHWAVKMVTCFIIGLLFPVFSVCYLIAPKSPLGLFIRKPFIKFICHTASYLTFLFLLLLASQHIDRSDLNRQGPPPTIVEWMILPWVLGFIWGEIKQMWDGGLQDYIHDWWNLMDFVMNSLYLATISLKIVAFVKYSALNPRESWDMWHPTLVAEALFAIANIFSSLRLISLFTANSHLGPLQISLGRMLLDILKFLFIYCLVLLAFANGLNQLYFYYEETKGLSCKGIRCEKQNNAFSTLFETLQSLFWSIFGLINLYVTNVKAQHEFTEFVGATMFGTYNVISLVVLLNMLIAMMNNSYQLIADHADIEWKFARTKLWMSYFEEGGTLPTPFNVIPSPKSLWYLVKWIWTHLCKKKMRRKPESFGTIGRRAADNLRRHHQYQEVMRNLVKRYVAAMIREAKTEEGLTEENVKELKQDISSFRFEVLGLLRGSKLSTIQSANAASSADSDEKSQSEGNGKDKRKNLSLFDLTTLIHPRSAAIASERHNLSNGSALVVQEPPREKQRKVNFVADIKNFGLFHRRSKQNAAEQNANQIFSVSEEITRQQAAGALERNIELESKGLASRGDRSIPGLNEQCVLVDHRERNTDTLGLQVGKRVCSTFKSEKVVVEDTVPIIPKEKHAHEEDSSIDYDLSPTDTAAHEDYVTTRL
TRPC4 block = blocks the mouse TRPC4 cation channel; Q9QUQ5; HEK293 TRPC4beta/mu-opioid, DAMGO-evoked Fluo4 calcium flux; active compounds read low; B-score at 10 µM; 300,000 compounds, 0.39% hits;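 active means B-score over 3 SD under the library average, no early fluorescence shift, positive overall ratio signal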
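Material: HEK293 cells with stable TRPC4beta plus mu-opioid receptor expression / Probe or stimulus: DAMGO in two steps, submaximal then maximal / Compound: single concentration per test compound / Technique: kinetic Fluo4 fluorescence imaging of calcium influx / Read-out: per-well B score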
TRPC6 inh = blocks the mouse TRPC6 cation channel; B-score at 10 µM; HEK293-TRPC6, membrane potential dye, ACh-evoked depolarization; active compounds read low; Q61143; 310,000 compounds, 1.1% hits;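 active means B-score under library mean minus 3 SD, initial fluorescence not abnormally high, positive integrated signal ratio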;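 further: B-score derived from integrated fluorescence ratio over the kinetic read; more negative B-score means stronger inhibition of depolarization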
TRPC4 act = opens the mouse TRPC4 cation channel; HEK293 TRPC4beta/mu-opioid, Fluo4 calcium fluorescence; active compounds read high; B-score at 10 µM; 310,000 compounds, 0.49% hits; AID 2237;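 active means B-score above 5 SD of library B-scores, and initial fluorescence ratio not above library mean plus 5 SD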;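 further: positive B-score marks a calcium rise read as TRPC4 activation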
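System: HEK293 cells stably co-expressing mouse TRPC4beta and mu-opioid receptor; Schedule: Fluo4 dye loading 45 min at room temperature, 110 s recording; Detection: Fluo4 fluorescence, kinetic; Evaluation: B-scored integrated calcium fluorescence ratio; Controls: buffer (low) and maximal DAMGO (high).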
TRPC4 spec 2 = second selectivity test of TRPC6 inhibitors: effect on mouse TRPC4 | shares compounds with TRPC6 inh | HEK293 TRPC4/MOR, membrane potential dye fluorescence; channel activated by saturating DAMGO dose | 920 compounds, 42% hits | AID 2776 | inhibition, % at 10 µM;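 active means compounds whose fluorescence signal differed from control wells by over 3 SD, either direction, in both duplicate plates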
TRPC4 spec = tests whether TRPC6 inhibitors also affect mouse TRPC4; shares compounds with TRPC6 inh; 920 compounds, 61% hits; activity change, negative = inhibition, % at 10 µM; HEK293 TRPC4/mu-opioid, membrane potential fluorescence;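 active means rise or fall in signal beyond 3 SD of buffer-only wells in both replicate plates, either sign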;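 further: integrated kinetic ratio of fluorescence range over baseline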
HEK293 MPD ctr 2-1 = parental HEK293 nonspecific activity of TRPC6 inhibitors, second screen | shares compounds with TRPC6 inh | parental HEK293 membrane potential dye fluorescence; maximal acetylcholine challenge after compound addition | signal change vs control, % at 10 µM | 920 compounds, 31% hits;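 active means membrane potential signal moving either way by over 3 SD of the maximum-effect control, in both duplicate plates, meaning non-specific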
HEK293 MPD ctr-1 = parental HEK293 nonspecific activity of TRPC6 inhibitors; shares compounds with TRPC6 inh; parental HEK293 membrane potential dye fluorescence; membrane potential signal change, % at 10 µM; 920 compounds, 60% hits; AID 2780;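 active means membrane potential signal shifting up or down by more than 3 SD of buffer-only wells, on both duplicate plates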
HEK293 MPD ctr-2 = counter-screen for TRPC6 modulators: effect in parental HEK293 cells; shares compounds with TRPC6 inh; membrane potential signal change, % at 10 µM; 2,400 compounds, 51% hits; membrane potential dye fluorescence;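 active means membrane potential signal moves up or down beyond 5 SD from buffer-only wells, on both duplicate plates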
HEK293 MPD ctr 2-2 = second counter-screen for TRPC6 modulators: effect in parental HEK293 cells | shares compounds with TRPC6 inh | inhibition, % at 10 µM | 2,400 compounds, 14% hits | membrane potential dye fluorescence; after compound, maximal acetylcholine stimulation;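 active means membrane potential signal drops by more than 5 SD from the mean control signal, in both duplicate plates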;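 further: plate controls were acetylcholine ECmax control wells for no effect and buffer only wells for full effect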
TRPC4/MOR mod = tests whether TRPC6 modulators also affect mouse TRPC4. shares compounds with TRPC6 inh. HEK293 TRPC4/mu-opioid, membrane potential fluorescence. percent change from control (negative = decrease, positive = increase), % at 10 µM. 2,400 compounds, 69% hits;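 active means membrane potential signal moved up or down beyond 5 SD of buffer control wells, in both duplicate plates, actives on both sides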;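 further: plate controls were assay buffer wells for no effect and DAMGO maximal-effect wells for full effect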
TRPC4/MOR inh 2 = mouse TRPC4 off-target activity of TRPC6 modulators, second screen | shares compounds with TRPC6 inh | HEK293 TRPC4/mu-opioid, membrane potential dye fluorescence; stimulated with maximal-effect DAMGO | inhibition, % at 10 µM | 2,400 compounds, 55% hits;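 active means drop in membrane potential signal beyond 5 SD of the control wells in both duplicate plates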;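 further: TRPC4 counter screen for TRPC6 hits run under conditions tuned for TRPC6 not TRPC4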
TRPC6 inh conf = confirmation of mouse TRPC6 inhibitors; shares compounds with TRPC6 inh; AID 488960; 3,300 compounds, 43% hits; HEK293-TRPC6, membrane potential dye, ACh-evoked depolarization; inhibition, % at 10 µM;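 active means fluorescence ratio falls more than 5 SD below the full-stimulation control mean, in both duplicate runs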;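 further: integrated fluorescence ratio of peak minus minimum over baseline after agonist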
TRPC6 act confirm = mouse TRPC6 activator confirmation; shares compounds with TRPC6 inh; HEK293-TRPC6 membrane potential dye fluorescence, FDSS; activation, % at 10 µM; 2,800 compounds, 11% hits; AID 488961;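 active means ratio signal rise beyond 5 SD above unstimulated control wells' mean, seen in both duplicate runs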;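 further: plate controls were buffer EC0 wells for no effect and acetylcholine ECmax response for full effect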
* marks the source's active call; other numbers are inactive results.

For Cc1ccc(N=Nc2c(=O)[nH]n3c(C)cc(C)nc23)cc1 the results were TRPC6 activator inactive, TRPC4 PAM 14*, TRPC4 block inactive, TRPC6 inh -6.1*, TRPC4 act inactive, HEK293 MPD ctr-2 -134%*, HEK293 MPD ctr 2-2 inactive, TRPC4/MOR mod -14%*, TRPC4/MOR inh 2 inactive, TRPC6 inh conf 41%* and TRPC6 act confirm inactive.
Screening C/C(=N\NC(=O)c1ccncc1)c1cccc(NC(=O)c2ccc(Cl)s2)c1 returned TRPC6 activator inactive, TRPC4 PAM inactive, TRPC4 block inactive, TRPC6 inh inactive and TRPC4 act inactive.
For CS(=O)(=O)NCCNc1ncc(C(F)(F)F)cc1Cl the results were TRPC6 activator inactive, TRPC4 PAM inactive, TRPC4 block inactive, TRPC6 inh inactive and TRPC4 act inactive.
`CC(C)(C)c1ccc(CN2C(=O)CSC2=O)cc1` gave TRPC6 activator inactive, TRPC4 PAM inactive, TRPC4 block inactive, TRPC6 inh -5.2*, TRPC4 act inactive, HEK293 MPD ctr-2 inactive, HEK293 MPD ctr 2-2 inactive, TRPC4/MOR mod inactive, TRPC4/MOR inh 2 inactive, TRPC6 inh conf inactive and TRPC6 act confirm inactive.
For Cc1cc(C)nc(/N=C(\N)Nc2ccc(C)c([N+](=O)[O-])c2)n1 the results were TRPC6 activator inactive, TRPC4 PAM inactive, TRPC4 block inactive, TRPC6 inh -5.4*, TRPC4 act inactive, HEK293 MPD ctr-2 inactive, HEK293 MPD ctr 2-2 inactive, TRPC4/MOR mod -19%*, TRPC4/MOR inh 2 36%*, TRPC6 inh conf inactive and TRPC6 act confirm inactive.
For CC(=N)c1c(O)c2ccccc2oc1=O the results were TRPC6 activator inactive, TRPC4 PAM inactive, TRPC4 block inactive, TRPC6 inh inactive and TRPC4 act inactive.
COCCCn1c(=N)c(C(=O)NCc2ccc3c(c2)OCO3)cc2c(=O)n3ccccc3nc21 was read as TRPC6 activator inactive, TRPC4 PAM inactive, TRPC4 block inactive, TRPC6 inh -10*, TRPC4 act inactive, TRPC4 spec 2 64%*, TRPC4 spec -12%*, HEK293 MPD ctr 2-1 30%*, HEK293 MPD ctr-1 inactive, TRPC6 inh conf inactive and TRPC6 act confirm inactive.
O=C(Nc1nc(=S)ss1)c1ccc(Cl)cc1Cl was read as TRPC6 activator inactive, TRPC4 PAM inactive, TRPC4 block inactive, TRPC6 inh -7.1*, TRPC4 act inactive, HEK293 MPD ctr-2 inactive, HEK293 MPD ctr 2-2 inactive, TRPC4/MOR mod inactive, TRPC4/MOR inh 2 inactive, TRPC6 inh conf inactive and TRPC6 act confirm inactive.
`CC(=O)c1cccc(NC(=O)c2ccccc2N(Cc2ccccc2)S(C)(=O)=O)c1` gave TRPC6 activator inactive, TRPC4 PAM inactive, TRPC4 block inactive, TRPC6 inh inactive and TRPC4 act inactive.
Screening Cc1ccc(S(=O)(=O)N2CCN(C(=O)CCc3nc4ccccc4c(=O)[nH]3)CC2)c(C)c1 returned TRPC6 activator inactive, TRPC4 PAM inactive, TRPC4 block inactive, TRPC6 inh inactive and TRPC4 act inactive.
`COC1=C(Nc2ccccc2OC)C(=O)c2ccccc2C1=O` gave TRPC6 activator inactive, TRPC4 PAM inactive, TRPC4 block inactive, TRPC6 inh -5.8*, TRPC4 act inactive, HEK293 MPD ctr-2 -91%*, HEK293 MPD ctr 2-2 inactive, TRPC4/MOR mod -24%*, TRPC4/MOR inh 2 38%*, TRPC6 inh conf inactive and TRPC6 act confirm inactive.
CCOC(=O)N1CCN(c2ccncc2S(=O)(=O)N2CCCCC2)CC1 was read as TRPC6 activator inactive, TRPC4 PAM inactive, TRPC4 block inactive, TRPC6 inh inactive and TRPC4 act inactive.
`COc1ccc(NC(=O)CSc2ccc3ccccc3c2)cc1S(=O)(=O)N1CCCCC1` gave TRPC6 activator inactive, TRPC4 PAM inactive, TRPC4 block inactive, TRPC6 inh inactive and TRPC4 act inactive.
Fc1ccc(-c2nnc(CN3CCN(c4ncc(C(F)(F)F)cc4Cl)CC3)o2)cc1 was read as TRPC6 activator inactive, TRPC4 PAM inactive, TRPC4 block inactive, TRPC6 inh inactive and TRPC4 act 109*.
`CN(C)c1nc(N)c(C(=O)N=C(N)N)nc1Cl` gave TRPC6 activator inactive, TRPC4 PAM inactive, TRPC4 block inactive, TRPC6 inh -7.3*, TRPC4 act inactive, TRPC4 spec 2 inactive, TRPC4 spec -24%*, HEK293 MPD ctr 2-1 inactive, HEK293 MPD ctr-1 -364%*, TRPC6 inh conf inactive and TRPC6 act confirm inactive.

Compound activity (PubChem BioAssay)
